Assay outcomes deposited in PubChem by SRMLSC.
Only a selection was taken, and hits are over-represented in it overall.
PTEN del growth: growth suppression of PTEN-null HCT116, primary screen, cell-based, CellTiter-Glo. viability, % at 10 µM. HCT116 PTEN-null viability, 60 h; active compounds read low. 140,000 tested, 1.2% active;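 active = viability at or below a set limit, 4 SD under the median of all tested compounds, cut at about 3.7% in these data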;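 note: PTEN knockout HCT116 line with beta catenin targeted HCT116 as companion control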
Fibroblast inh: antiproliferative effect on LL 47 fibroblasts – human, LL 47 cells, CellTiter-Glo luminescence, primary screen. LL 47 human lung fibroblast viability, ATP luminescence; active compounds read low. viability, % at 10 µM. 85,000 tested, 1.1% active. AID 719, 2007;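 active = viability at or below 50% in the single dose screen; inactive = viability above 50%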;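 note: compound exposure lasted 72 h before the ATP readout; 100% = median luminescence of untreated cell-only wells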
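Material: human lung fibroblast line LL 47, low passage; Evaluation: viability percentage against median untreated-cell control; Buffer or medium: 15% FBS in IMEM; Incubation: 72 h compound exposure at 37 °C after overnight plating; Dosing: 0.1% DMSO in all compound wells; Measured by: CellTiter-Glo luminescence.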
HUVEC prolif 384: inhibitors of HUVEC proliferation, primary screen, cell-based, 384-well; CellTiter-Glo luminescence, 72 h; active compounds read low; viability, % at 10 µM (by protocol); 86,000 tested, 1.1% active; AID 648, 2007;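 active = viability at or below 30%; inactive = viability above 30%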;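 note: 100% = median luminescence of DMSO-only cell control wells on each plate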
HCT116 bCat-KO: primary screen for growth suppressors in beta-catenin knockout HCT116 cells (colon tumor, human). HCT116 beta-catenin knockout viability, CellTiter-Glo, 60 h; active compounds read low. viability, % at 10 µM. 140,000 tested, 1.5% active. AID 818, 2007;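 active = viability at or under a set limit, the compound median less 4 SD, cut at about 6% in these data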;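 note: 0% = Hyamine 1622 control at 20 µM and 100% = untreated cell control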
H69AR growth 86K: proliferation blockers of H69AR lung cancer cells, primary screen, cell-based, human, 86K library | H69AR lung tumor viability, ATP luminescence, 72 h; active compounds read low | viability, % at 10 µM | 85,000 tested, 6% active;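 active = viability at or below 40%; inactive = viability above 40%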;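 note: multidrug resistant small cell line overexpressing MRP-1 efflux transporter; 100% = mean luminescence of untreated control wells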
Starred values were filed as active, the others as inactive; · = not tested or not shown.

SMILES	PTEN del growth	Fibroblast inh	HUVEC prolif 384	HCT116 bCat-KO	H69AR growth 86K
CCOP(=O)(OCC)C(NC(=O)C(C)C)C(Cl)(Cl)Cl (centres undefined)	98	100	98	97	97
CCOC(=O)c1c(C)[nH]c(C(=O)C(Cc2ccccc2)N(C)C)c1C (centres undefined)	108	·	·	94	·
CCCCCn1c(N)c(C(=O)NCc2cccs2)c2nc3ccccc3nc21	20	86	82	27	32*
C=CCN1C(=O)CSc2ccc(C(=O)N3CCC4(CC3)OCCO4)cc21	96	99	97	95	80
Cc1cccn2c(=O)c3cc(C(=O)N4CCC5(CC4)OCCO5)n(C)c3nc12	13	57	56	14	20*
CCNc1nc(Cl)nc(NC(C)C)n1	91	·	·	92	·
COc1ccc(/C=C2/C(=O)NC(=S)N(C3CC3)C2=O)cc1CN1C(=O)c2ccccc2C1=O	101	·	·	91	·
COc1cc(/C=C/C(=O)c2c(O)n(CCc3ccccc3)c(=O)[nH]c2=O)ccc1O	6	·	·	10	·
Nc1c(C(=O)NCc2ccco2)c2nc3ccccc3nc2n1CCN1CCOCC1	34	94	70	52	39*
Nc1c(C(=O)NCCCc2ccccc2)c2nc3ccccc3nc2n1Cc1cccs1	1.9*	88	53	2.9*	61
CCCC1(CCC)C(=O)NC(=NCc2ccccc2)NC1=O	46	53	51	25	29*
CCOc1ccccc1-n1c(O)c(C=Nc2ccc(N(CC)CC)cc2)c(=O)[nH]c1=O	53	71	65	44	19*
COc1ccccc1-n1c(-c2ccoc2)nc2ccccc2c1=O	82	·	·	90	·
Cc1cccc(-n2c(-c3cccs3)nc3ccccc3c2=O)c1	88	·	·	86	·
FC(F)(F)c1ccc2c(c1)nnn2C1CCN(Cc2nnnn2Cc2ccccc2)CC1	42	93	70	55	·
CCCC(=O)Nc1cc(C(=O)N2CCC3(CC2)OCCO3)ccc1S(=O)(=O)c1ccc(C)cc1	88	107	100	98	97
CN1CCC(O)(c2ccccc2)C(C(=O)c2ccccc2)C1 (centres undefined)	23	85	90	5.3*	83
CCCCn1c(O)c(C(CC)=Nc2ccc(OC)cc2OC)c(=O)[nH]c1=O	86	94	78	87	34*
CCN1/C(=C\C=C\C2=[N+](CC)c3ccccc3C2(C)C)C(C)(C)c2ccccc21	1.1*	8.7*	22*	1.1*	0.2*
CCCCC1(CCCC)C(=O)NC(=Nc2cccc(C)c2)NC1=O	12	52	59	32	7.8*
COc1ccc(-n2c(O)c(/C=C/C=Nc3ccccc3)c(=O)[nH]c2=O)cc1	96	·	·	98	·
CC(C)CCn1c(N)c(C(=O)OCC2CCCO2)c2nc3ccccc3nc21 (centres undefined)	30	91	60	34	20*
CCCCCn1c(N)c(C(=O)NCCN2CCOCC2)c2nc3ccccc3nc21	46	82	55	53	30*
CCCCn1c(N)c(C(=O)OCC2CCCO2)c2nc3ccccc3nc21 (centres undefined)	93	87	60	87	50
C=CCn1c(O)c(C=NCCCOc2ccc(CC)cc2)c(=O)[nH]c1=S	70	83	49	69	31*
SMILES	PTEN del growth	Fibroblast inh	HUVEC prolif 384	HCT116 bCat-KO	H69AR growth 86K
Cc1nn(Cc2ccccc2)c(C)c1C(=O)NC1CCCc2ccccc21 (centres undefined)	96	·	·	99	·
Cc1cccc(OP(=O)(Oc2ccccc2)OC(c2ccccc2)C(F)(F)F)c1 (centres undefined)	63	·	·	65	·
CCOCCCn1c(N)c(C(=O)Nc2sc3c(c2C(=O)OC)CCCC3)c2nc3ccccc3nc21	29	·	·	48	·
O=C1/C(=C\c2cc3c(cc2Br)OCO3)N2CCC1CC2	95	·	·	84	·
Fc1ccc2c(c1)nnn2C1CCN(Cc2c(Cl)cccc2Cl)CC1	72	96	89	83	88
CP(C)(=O)CCC(=O)O	103	·	·	99	·
CCCCn1c(O)c(C(C)=NCCc2ccccc2)c(=O)[nH]c1=O	98	100	100	93	86
CCCCCCCSc1cc(OC)c(CCNC)cc1OC	1.6*	·	·	1.5*	·
CCCCOCCCn1c(N)c(C(=O)OCCOC)c2nc3ccccc3nc21	74	111	89	67	59
CCCCCCn1c(N)c(C(=O)NCCN2CCOCC2)c2nc3ccccc3nc21	1.4*	73	28*	27	1.5*
Cc1[nH]c2c(Cl)cccc2c1CCN	·	96	93	·	22*
Cc1ccc(Cn2nnnc2CN2CCC(n3nnc4cc(C(F)(F)F)ccc43)CC2)cc1	43	75	54	47	2.0*
CCOCCCN=Cc1c(O)n(Cc2ccccc2)c(=O)[nH]c1=O	99	89	97	106	95
CCOC(=O)c1cc(C)n(CCc2cnc[nH]2)c1C	102	99	95	92	95
N#Cc1cc2c(nc1SCC(=O)Nc1cc(Cl)ccc1Cl)C1CCN2CC1	0.7*	7.1*	5.5*	1.1*	1.8*
Nc1c(C(=O)NCc2ccco2)c2nc3ccccc3nc2n1Cc1ccccc1	33	·	·	53	·
CN1CCC(N(C)c2nc(-c3ccccc3)nc3ccccc23)CC1	24	90	66	24	27*
CN(C)C=C1C(=O)N(C2CCCCC2)C(=O)N(C2CCCCC2)C1=O	91	95	67	88	31*
CC(=O)OC1N=C(c2ccccc2)c2cc(Br)ccc2N(C)C1=O (centres undefined)	87	·	·	84	·
CCN(CC)c1ccc(N=Cc2c(O)n(-c3ccccc3C)c(=O)[nH]c2=O)cc1	66	93	83	64	55
COc1cc(/C=C/[N+](=O)[O-])ccc1O	3.3*	·	·	4.0*	·
CC12CCC3C(CC=C4CC(O)CCC43C)C1C/C(=C\c1ccccc1F)C2=O (centres undefined)	57	·	·	57	·
C=CCn1c(O)c(C(C)=Nc2ccc(N(CC)CC)cc2)c(=O)[nH]c1=O	28	66	70	36	20*
CCCNC(=O)c1c(N)n(CC2CCCO2)c2nc3ccccc3nc12 (centres undefined)	63	92	67	70	87
O=C(CF)NC(Nc1cccc2cccnc12)C(Cl)(Cl)Cl (centres undefined)	94	·	·	92	·
